Test results reported in ChEMBL document CHEMBL2380289, “Ligand based approach to L-type calcium channel by imidazo[2,1-b]thiazole-1,4-dihydropyridines: from heart activity to brain affinity” (J Med Chem, 2013).

Columns and labels:
Ileum [1] = experiment: Relaxant activity in potassium depolarized guinea pig ileum longitudinal smooth muscle assessed as inhibition of calcium-induced contraction at 5x10'-9 M relative to control; assay type: functional, Cavia porcellus; design: scale not given: the % may be the effect or the level left
Summary of the method: (§1)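 Guinea pig aortic strips and ileum longitudinal smooth muscle were depolarized with 80 mM K⁺. Calcium-induced contraction was measured with cumulative compound addition, and inhibition was expressed as percent change from control (n = 6−7). Differences from control at each concentration were tested by Student's t-test, P < 0.05, and data are mean SEM.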

[2] = Displacement of [3H]-PN200-110 from L-type calcium channel in Hartley guinea pig atrial membrane after 90 mins; assay type: cell membranes, Cavia porcellus, Cardiac atrium
Summary of the method: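 Guinea pig atrial membranes are labelled at the 1,4-DHP site with (+)-[5-methyl-3H]PN200-110 at 0.5 nM. Competitor is added over 0.001−100 μM from 10⁻² M DMSO stocks diluted in buffer. Results are given as IC50 and Ki, mean ± SEM. Student's t-test is applied with P<0.001.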

[3] = Negative chronotropic activity in guinea pig right atrium assessed as decrease in atrial rate; assay type: functional, tissue-based; details: Cavia porcellus, Cardiac atrium
Summary of the method: (§2)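 Isolated guinea pig atria are used, with left atria driven at 1 Hz. Compounds are added cumulatively. EC50 is derived from log concentration−response curves by Litchfield–Wilcoxon probit analysis, n = 6−7. EC50 is not calculated when the maximal effect is below 50%.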

[4] = Negative inotropic activity in guinea pig left atrium assessed as decrease in developed tension; assay type: functional, tissue-based; details: Cavia porcellus, Cardiac atrium; summary of the method: as §2
[5] = Negative chronotropic activity in guinea pig right atrium assessed as decrease in atrial rate at 10^-7 M relative to control; assay type: functional, Cavia porcellus, Cardiac atrium; design: scale not given: the % may be the effect or the level left
Summary of the method: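 Spontaneously beating isolated guinea pig right atrium. Compounds added cumulatively. The decrease in atrial rate is expressed as percent change from control. At each concentration, the difference from control was tested by Student's t-test, with significance at P<0.05. Data are given as mean SEM.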

[6] = Displacement of [3H]-PN200-110 from L-type calcium channel in Hartley guinea pig ventricular membrane […] after 90 mins; design: species or system Cavia porcellus
[7] = Negative inotropic activity in guinea pig left atrium assessed as decrease in developed tension at 10^-5 M relative to control; assay type: functional, Cavia porcellus, Cardiac atrium; design: scale not given: the % may be the effect or the level left
Aorta [8] = experiment: Relaxant activity in potassium depolarized guinea pig aortic strips assessed as inhibition of calcium-induced contraction at 10^-6 M relative to control; assay type: functional, Cavia porcellus; design: scale not given: the % may be the effect or the level left; summary of the method: as §1
Rattus norvegicus = organism: Rattus norvegicus; experiment: Displacement of [3H]-PN200-110 from L-type calcium channel dihydropyridine binding site in Wistar rat cortex homogenate at 100 uM after 60 mins by liquid scintillation spectometric analysis relative to control; assay type: tissue-based
Summary of the method: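 Binding on rat cortex homogenate using (+)-[5-methyl-3H]PN200-110. The read-out is percent of maximal radioligand displacement at 100 μM test compound. Compounds are made up as 10⁻² M DMSO stocks and diluted in buffer. Values are from 3−5 separate experiments done in triplicate.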

Cavia porcellus [9] = organism: Cavia porcellus; experiment: Displacement of [3H]-PN200-110 from L-type calcium channel in Hartley guinea pig ventricular membrane […] after 90 mins relative to control
[10] = Displacement of [3H]-PN200-110 from L-type calcium channel dihydropyridine binding site in Wistar rat cortex homogenate after 60 mins by liquid scintillation spectometric analysis; assay type: tissue-based
Summary of the method: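 Competition binding on rat cortex homogenate with (+)-[5-methyl-3H]PN200-110. Compounds are dissolved in DMSO as 10⁻² M stocks and diluted in buffer. Six displacer concentrations are tested, each in triplicate. IC50 is obtained by −log probit analysis and Ki by the Prusoff method. Values are mean ± SEM of 3−5 separate experiments done in triplicate.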

HEK293 = experiment: Displacement of [3H]-PN200-110 from voltage-gated calcium channel subunit alpha Cav1.2a (unknown origin) expressed in HEK293 cells at 100 uM after 90 mins by liquid scintillation counting analysis relative to control; assay type: cell-based; details: Homo sapiens
[11] = Displacement of [3H]-PN200-110 from voltage-gated calcium channel subunit alpha Cav1.2a (unknown origin) expressed in HEK293 cells after 90 mins by liquid scintillation counting analysis; assay type: cell-based, Homo sapiens
Summary of the method: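 Intact HEK-293 cells stably transfected with a rabbit Cav1.2a (α1c-a) plasmid are used. They are incubated with 0.5 nM (+)-[5-methyl-3H]PN200-110 plus competitor at 0.001−100 μM, from 10⁻² M DMSO stocks diluted in buffer. IC50 values are given as mean ± SEM.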

Cavia porcellus [12] = organism: Cavia porcellus; experiment: Displacement of [3H]-PN200-110 from L-type calcium channel in Hartley guinea pig atrial membrane at 100 uM after 90 mins relative to control; assay type: cell membranes; details: Cardiac atrium
[13] = Negative inotropic activity in guinea pig left atrium assessed as decrease in developed tension at 10^-4 M relative to control; assay type: functional, Cavia porcellus, Cardiac atrium; design: scale not given: the % may be the effect or the level left
[14] = Negative chronotropic activity in guinea pig right atrium assessed as decrease in atrial rate at 5x10'-6 M relative to control; assay type: functional, Cavia porcellus, Cardiac atrium; design: scale not given: the % may be the effect or the level left
Ileum [15] = experiment: Relaxant activity in potassium depolarized guinea pig ileum longitudinal smooth muscle assessed as inhibition of calcium-induced contraction; assay type: functional, tissue-based; details: Cavia porcellus
Summary of the method: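 K⁺-depolarized (80 mM) guinea pig ileum longitudinal smooth muscle is used. Calcium-induced contraction is measured with cumulative compound addition.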

Aorta [16] = experiment: Relaxant activity in potassium depolarized guinea pig aortic strips assessed as inhibition of calcium-induced contraction at 10^-5 M relative to control; assay type: functional, Cavia porcellus; design: scale not given: the % may be the effect or the level left
Ileum [17] = experiment: Relaxant activity in potassium depolarized guinea pig ileum longitudinal smooth muscle assessed as inhibition of calcium-induced contraction at 5x10'-7 M relative to control; assay type: functional, Cavia porcellus; design: scale not given: the % may be the effect or the level left
[18] = Negative inotropic activity in guinea pig right atrium assessed as decrease in developed tension; assay type: functional, tissue-based; details: Cavia porcellus, Cardiac atrium
Aorta [19] = experiment: Relaxant activity in potassium depolarized guinea pig aortic strips assessed as inhibition of calcium-induced contraction at 10^-4 M relative to control; assay type: functional, Cavia porcellus; design: scale not given: the % may be the effect or the level left
Summary of the method: (§3)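 Guinea pig aortic strips and ileum longitudinal smooth muscle are depolarized with 80 mM K⁺. The read-out is percent inhibition of calcium-induced contraction. Aorta is tested at 10⁻⁴ M and ileum at 10⁻⁵ M.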

[20] = Negative chronotropic activity in guinea pig right atrium assessed as decrease in atrial rate at 10^-4 M relative to control; assay type: functional, Cavia porcellus, Cardiac atrium; design: scale not given: the % may be the effect or the level left
Summary of the method: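 The read-out is decrease in rate of spontaneously beating isolated guinea pig right atrium at 10⁻⁴ M. It is expressed as percent change from control, n = 7−8.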

[21] = Negative inotropic activity in guinea pig right atrium assessed as decrease in developed tension at 10^-5 M relative to control; assay type: functional, Cavia porcellus, Cardiac atrium; design: scale not given: the % may be the effect or the level left
Summary of the method: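 The read-out is decrease in developed tension of spontaneously beating isolated guinea pig right atrium at 10⁻⁵ M. It is expressed as percent change from control, n = 7−8.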

Ileum [22] = experiment: Relaxant activity in potassium depolarized guinea pig ileum longitudinal smooth muscle assessed as inhibition of calcium-induced contraction at 10^-5 M relative to control; assay type: functional, Cavia porcellus; design: scale not given: the % may be the effect or the level left; summary of the method: as §3

COC(=O)C1=C(C)NC(C)=C(C(=O)OC)C1c1ccccc1[N+](=O)[O-] [NIFEDIPINE]
Activity (Ileum [1]): 70% | IC50 [2]: 0.0051 µM | Ki [2]: 0.0015 µM | EC50 [3]: 0.039 µM | EC50 [4]: 0.26 µM | Activity [5]: 85% | IC50 [6]: 0.0057 µM | Ki [6]: 0.002 µM | Activity [7]: 97% | Activity (Aorta [8]): 82% | %max (Rattus norvegicus): 92% | %max (Cavia porcellus [9]): 80% | IC50 [10]: 0.0061 µM | Ki [10]: 0.0019 µM | %max (HEK293): 75% | IC50 [11]: 0.086 µM | Ki [11]: 0.032 µM | %max (Cavia porcellus [12]): 72%

COC(=O)C1=C(C)NC(C)=C(C(=O)OC)C1c1c(-c2cccs2)nc2sccn12
Activity [13]: 46% | Activity [14]: 85% | EC50 [3]: 1.3 µM | IC50 (Ileum [15]): 0.11 µM | %max (Cavia porcellus [9]): < 50% | Activity (Aorta [16]): 23% | %max (HEK293): 50% | IC50 [11]: 2.15 µM | Ki [11]: 0.71 µM | %max (Cavia porcellus [12]): < 50% | Activity (Ileum [17]): 91%

COC(=O)C1=C(C)NC(C)=C(C(=O)OC)C1c1c(-c2c(Cl)csc2Cl)nc2sc(C)cn12
EC50 [18]: 0.73 µM | Activity (Aorta [19]): 31% | Activity [20]: 22% | EC50 [4]: 0.31 µM | IC50 (Ileum [15]): 3.23 µM | Activity [7]: 60% | Activity [21]: 82% | Activity (Ileum [22]): 87%
